Experimental data reported in PubChem BioAssay AID624353 (The Scripps Research Institute Molecular Screening Center, 2012).
Calls of active or inactive are those of the source.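 Rule for the calls: active = insulin-degrading enzyme inhibitors with IC50 at or below 10 µM; inactive = the rest.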

Biological target: Insulin-degrading enzyme (Homo sapiens) (UniProt P14735)
Assay: IDE inhibitors, wild-type enzyme, late-stage follow-up, counter-screen for IDE inhibitor project, biochemical, fluorescence polarization, FAbetaB substrate, round 2 (AID 624353)
Conditions: recombinant IDE, FAbetaB cleavage
In short: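 Detection: fluorescence polarization, ex 485 nm, em 525 nm / Material: recombinant wild-type insulin-degrading enzyme (IDE), purified enzyme / Schedule: reaction at room temperature / Repeats: each compound dose-response run in triplicate / Reagent: fluorescein-Aβ-biotin peptide substrate, 100 nM / Read-out: IC50 from normalized inhibition curve / Medium: HEPES buffer at pH 7.4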

Chain of Insulin-degrading enzyme (Homo sapiens) (P14735 whole entry, looked up): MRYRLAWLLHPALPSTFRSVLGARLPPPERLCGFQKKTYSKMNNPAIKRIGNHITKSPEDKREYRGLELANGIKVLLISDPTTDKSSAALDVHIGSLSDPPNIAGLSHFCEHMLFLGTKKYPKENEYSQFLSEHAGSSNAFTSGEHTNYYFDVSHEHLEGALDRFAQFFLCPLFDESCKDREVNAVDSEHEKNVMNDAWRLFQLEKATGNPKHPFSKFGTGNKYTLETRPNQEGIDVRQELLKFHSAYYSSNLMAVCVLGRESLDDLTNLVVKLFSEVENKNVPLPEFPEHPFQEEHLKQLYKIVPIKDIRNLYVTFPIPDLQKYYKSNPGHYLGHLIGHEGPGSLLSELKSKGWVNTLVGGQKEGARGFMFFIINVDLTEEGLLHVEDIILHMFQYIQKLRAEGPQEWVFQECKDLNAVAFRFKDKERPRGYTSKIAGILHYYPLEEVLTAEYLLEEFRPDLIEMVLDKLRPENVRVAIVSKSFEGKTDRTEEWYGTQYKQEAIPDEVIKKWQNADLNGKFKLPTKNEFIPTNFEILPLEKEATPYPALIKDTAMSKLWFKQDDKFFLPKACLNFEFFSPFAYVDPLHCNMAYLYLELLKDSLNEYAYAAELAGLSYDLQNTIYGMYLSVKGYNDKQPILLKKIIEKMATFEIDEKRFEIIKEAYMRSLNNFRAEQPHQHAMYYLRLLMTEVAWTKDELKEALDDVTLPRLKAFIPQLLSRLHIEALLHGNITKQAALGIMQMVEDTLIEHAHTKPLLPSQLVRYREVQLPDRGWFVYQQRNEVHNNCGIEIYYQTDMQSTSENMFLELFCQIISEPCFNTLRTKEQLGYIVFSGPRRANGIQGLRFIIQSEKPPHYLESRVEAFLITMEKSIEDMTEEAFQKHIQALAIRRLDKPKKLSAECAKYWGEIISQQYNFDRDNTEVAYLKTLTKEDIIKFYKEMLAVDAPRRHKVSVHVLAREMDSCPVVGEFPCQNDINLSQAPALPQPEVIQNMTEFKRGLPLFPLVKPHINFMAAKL

Row | Compound | IC50
1 | O=C(c1ccc(OCC2CCCO2)cc1)N1CCN(C(=O)C2COc3ccccc3O2)CC1 (centres undefined) | > 33 µM (inactive)
2 | COc1ccc(C(=O)N2CCN(C(=O)COc3ccc(Cl)cc3)CC2)cc1OC | > 33 µM (inactive)
3 | c1ccc(-c2nnc(SCc3nc4ccccc4[nH]3)n2Cc2ccco2)cc1 | > 33 µM (inactive)
4 | O=C(c1ccc(Oc2ccccc2)cc1)N1CCN(C(=O)C2COc3ccccc3O2)CC1 (centres undefined) | > 33 µM (inactive)
5 | Cc1nc(COc2ccc(C(=O)N3CCN(C(=O)C4COc5ccccc5O4)CC3)cc2)cs1 (centres undefined) | > 33 µM (inactive)
6 | c1ccc(-c2nnc(SCc3nc4ccccc4[nH]3)n2Cc2ccco2)nc1 | > 33 µM (inactive)
7 | c1coc(Cn2c(SCc3nc4ccccc4[nH]3)nnc2-c2ccco2)c1 | > 33 µM (inactive)
8 | COc1ccc(C(=O)N2CCN(C(=O)C3CC(=O)N(c4ccccc4)C3)CC2)cc1OC (centres undefined) | > 33 µM (inactive)
9 | Cc1ccc(-c2nnc(SCc3nc4ccccc4[nH]3)n2Cc2ccco2)cc1 | > 33 µM (inactive)
10 | COc1ccc(OCC(=O)N2CCN(C(=O)c3ccc(OC)c(OC)c3)CC2)cc1 | > 33 µM (inactive)
11 | O=C(c1ccc(Oc2ccc(F)cc2)cc1)N1CCN(C(=O)C2COc3ccccc3O2)CC1 (centres undefined) | > 33 µM (inactive)
12 | c1coc(Cn2c(SCc3nc4ccccc4[nH]3)nnc2-c2cccs2)c1 | > 33 µM (inactive)
13 | COc1ccc(C(=O)N2CCN(C(=O)CCc3c[nH]c4ccccc34)CC2)cc1OC | > 33 µM (inactive)
14 | c1coc(Cn2c(SCc3nc4ccccc4[nH]3)nnc2-c2cnccn2)c1 | > 33 µM (inactive)
15 | CC(=O)Nc1ccccc1C(=O)N1CCN(C(=O)C2COc3ccccc3O2)CC1 (centres undefined) | 6 µM
16 | COc1ccc(C(=O)N2CCN(C(=O)COc3ccc(C)cc3)CC2)cc1OC | > 33 µM (inactive)
17 | Cc1ccc(COCc2nnc(SCc3nc4ccccc4[nH]3)n2Cc2ccco2)cc1 | > 33 µM (inactive)
18 | CCOc1ccc(C(=O)N2CCN(C(=O)C3COc4ccccc4O3)CC2)cc1 (centres undefined) | > 33 µM (inactive)
19 | COc1cccc(C(=O)N2CCN(C(=O)C3COc4ccccc4O3)CC2)c1 (centres undefined) | 4 µM
20 | O=C(c1ccc2nc(C(F)(F)F)[nH]c2c1)N1CCN(C(=O)C2COc3ccccc3O2)CC1 (centres undefined) | 7 µM
21 | COc1ccc(C(=O)N2CCN(C(=O)C(c3ccccc3)c3ccccc3)CC2)cc1OC | > 33 µM (inactive)
22 | COc1ccc(C(=O)N2CCN(C(=O)COc3ccccc3)CC2)cc1OC | > 33 µM (inactive)
23 | Clc1ccc(COCc2nnc(SCc3nc4ccccc4[nH]3)n2Cc2ccco2)cc1 | > 33 µM (inactive)
24 | COc1cc(C(=O)N2CCN(C(=O)C3COc4ccccc4O3)CC2)cc(Cl)c1OC (centres undefined) | > 33 µM (inactive)
